HKDC1 inhibitor: blocks human hexokinase HKDC1 activity; Q2TB90; recombinant HKDC1, G6PDH/diaphorase resazurin coupled fluorescence; inhibition, % at 20 µM; 340,000 compounds, 0.16% hits; AID 493160;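 active = inhibition above about 35% when tested at 20 µM, limit read from the data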
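Incubation: 90 min at room temperature in dark / Material: recombinant HKDC1 (HK5) hexokinase enzyme, produced in-house / Quantity: enzyme 5 µg/mL final / Compound: one dose of 20 µM, 1% DMSO / Reagent: glucose and ATP substrates / Buffer or medium: Tris pH 8.0 buffer with MgCl2, Tween-20, BSA, BME / Technique: resorufin fluorescence at 613 nm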
UCH37 inh: human UCH37 deubiquitinating enzyme inhibition | Q9Y5K5 | purified proteasome/UCH37, Ub-AMC cleavage fluorescence | inhibition, % (test concentration not listed) | 330,000 compounds, 0.33% hits;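 active = mean inhibition over replicate wells above about 20%, limit read from the data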
Target sequence (Q9Y5K5 whole entry, looked up): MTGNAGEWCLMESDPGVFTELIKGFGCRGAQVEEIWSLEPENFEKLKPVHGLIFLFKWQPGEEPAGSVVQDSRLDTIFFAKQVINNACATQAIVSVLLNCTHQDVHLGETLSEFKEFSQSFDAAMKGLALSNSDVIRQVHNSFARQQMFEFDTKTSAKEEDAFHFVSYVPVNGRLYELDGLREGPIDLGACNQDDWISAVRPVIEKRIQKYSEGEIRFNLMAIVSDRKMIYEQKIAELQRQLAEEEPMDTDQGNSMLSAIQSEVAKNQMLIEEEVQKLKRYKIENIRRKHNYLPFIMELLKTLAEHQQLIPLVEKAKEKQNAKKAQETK
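Material: human UCH37 enzyme supplied as purified proteasome complex / Amount: 0.15 nM proteasome as dispensed / Buffer or medium: pH 7.4 Tris-HCl (50 mM) with ovalbumin, ATP-MgCl2, DTT / Times: preincubation 30 min, reaction 25 min, room temperature / Technique: AMC fluorescence from Ub-AMC cleavage, excitation 355 nm, emission 460 nm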
Fh CTSL1 inh: counter-screen for PFM18AAP inhibitors: inhibitors of F. hepatica cathepsin L1; recombinant F. hepatica cathepsin L1, Z-Leu-Arg-MCA fluorescence; inhibition, % at 5.96 µM; 300,000 compounds, 0.49% hits; AID 1906;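 active = inhibition above the mean of all tested compounds plus 3 SD, set per screening campaign, cut at about 17% in these data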
PAD4 FP inh: inhibitors of human PAD4; Q9UM07; recombinant PAD4, RCA probe fluorescence polarization; inhibition, % at 6.36 µM; 330,000 compounds, 0.41% hits;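 active = percent inhibition above a cutoff equal to the mean of all tested compounds plus 3 SD, cut at about 15% in these data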
GSTO1 counter: GSTO1 inhibition, counter-screen for RBBP9 inhibitors. 300,000 compounds, 1.1% hits. P78417. recombinant GSTO1, activity-based probe fluorescence polarization. inhibition, % at 5.96 µM;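 active = inhibition above the campaign mean inhibition plus 3 SD, cut at about 35% in these data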
TDP2 absorb: blocks human TDP2 phosphodiesterase activity. O95551. recombinant TDP2, T5PNP hydrolysis, p-nitrophenol absorbance 415 nm. inhibition, % at 12.8 µM. 370,000 compounds, 0.34% hits. AID 720702;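 active = inhibition above the mean of all tested compounds plus 3 SD, set per campaign, cut at about 25% in these data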
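Material: recombinant human TDP2; quantity: TDP2 enzyme at 120 nM final; medium: Tris-HCl pH 7.5 with MgCl2; compound: single concentration, 12.8 µM nominal, with 1% DMSO; incubation: 2 h enzyme incubation at 37 °C; signal: epi absorbance; measure: percent inhibition; benchmarks: high control without enzyme, low control DMSO plus TDP2; repeats: singlicate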
Numbers stand for hits; n = inactive; x = no result given; ! = not confirmed by another sample. Only some compounds are listed: those with a hit (about 1.6% of all), similar ones and a draw of the others.

SMILES	HKDC1 inhibitor	UCH37 inh	Fh CTSL1 inh	PAD4 FP inh	GSTO1 counter	TDP2 absorb
CCOc1cc(C=NNC(=O)c2ccc(NC(=O)C(C)(C)C)cc2)ccc1OC(=O)c1ccc(C)cc1	x	n	x	x	x	x
C[n+]1cc(C(=O)N2CCCCC2)ccc1/C=C/c1c[nH]c2ccccc12	n	24	n	n	n	n
CC1(C)CC2(CC(c3ccccc3F)c3ccc(O)c(O)c3O2)NC(=S)N1 (centres undefined)	n	n	n	n	44	n
O=C(Nc1ccc2nc(-c3cccs3)[nH]c2c1)c1cccs1	n	n	17	n	n	n
CCc1ccc(C(=O)CSc2nc3cc(S(=O)(=O)N4CCOCC4)ccc3n2CC)cc1	n	n	n	n	35.7	n
Nc1ccc(C(=O)n2c3ccccc3c3ccccc32)cc1	n	28	n	n	n	n
ClCc1csc(-c2ccccc2Cl)n1	n	n	n	n	94	n
CC(=O)OCC1=C(C(=O)O)N2C(=O)[C@@H](NC(=O)Cc3ccccc3)[C@H]2SC1	n	x	x	x	x	n
C/C(CC(=O)Nc1ccc(Cl)c(C(F)(F)F)c1)=N\NC(N)=S	n	x	40	n	n	n
O=C(c1ccccc1)c1ccc2nc(-c3ccco3)c(-c3ccco3)nc2c1	n	n	n	n	60	n
O=C1c2ccccc2C(=O)C1(O)O	x	x	x	n	x	x
CCOc1ccc(Nc2nc(N)nc(CCl)n2)cc1	n	n	n	n	82	n
Cc1nc2sc(C(N)=O)c(N)c2c2c1CCCC2	n	n	n	n	n	n
Cc1ccc(N(CC(=O)NN=Cc2cccc(Br)c2)S(C)(=O)=O)cc1	x	n	x	x	x	x
CCC(=O)c1ccc(OCC(=O)NCCC2=CCCCC2)c(OC)c1	n	n	n	n	n	n
O=C(Cc1ccc(Cl)cc1)N/N=C/c1cccc(O)c1	n	x	17.7	n	n	n
Cc1cccc(Nc2nc(N)nc(CN3CCC(C(N)=O)CC3)n2)c1C	n	n	n	n	n	n
C/C(=N\NC(=O)c1ccccc1O)c1ccc(Br)s1	n	x	n	n	73	n
CC(=NNC(=O)c1ccccc1O)C1C(=O)c2ccccc2C1=O	x	21	x	x	x	x
O=c1cc(C(F)(F)F)nc(-n2[nH]c3c(c2=O)CCCC3)[nH]1	n	n	n	n	40	n
O=C1Cc2cccc(=O)c(O)c2C(=O)O1	x	x	x	x	x	n
O=C(COc1cccnc1[N+](=O)[O-])c1ccc(Cl)s1	n	n	n	n	35.4	n
COc1ccc(C2CC(c3ccccc3)=NN2C(=O)COC(=O)c2ccc(Cl)nc2)cc1 (centres undefined)	n	n	n	n	n	n
CN(C)c1nc(C#N)nc(N(C)C)n1	n	n	26.1	n	n	n
COc1ccc(C2CC(c3ccccc3)=NN2C(=O)COC(=O)CNC(=O)c2ccccc2)cc1 (centres undefined)	n	n	30.7	n	n	n
SMILES	HKDC1 inhibitor	UCH37 inh	Fh CTSL1 inh	PAD4 FP inh	GSTO1 counter	TDP2 absorb
COc1ccc(OC)c(N2C(=O)[C@@H]3C(c4ccccc4Cl)=NO[C@@H]3C2=O)c1	n	n	n	n	37	n
COc1cc(C(=O)ON=C2C=CC(=O)C(C)=C2C)cc(OC)c1OC	x	n	x	x	x	x
COc1cc(N2CN=c3sc(=Cc4ccccn4)c(=O)n3C2)cc(OC)c1OC	x	n	x	x	x	x
CCOC(=O)C(C)(C)N(Cc1ccc(C)cc1)S(=O)(=O)c1ccc(Cl)c([N+](=O)[O-])c1	n	n	n	n	62	n
COc1ccc(-c2noc(CNS(=O)(=O)c3ccc(NC(C)=O)cc3)n2)cc1	n	n	n	n	37.0	n
COc1ccc(C=NNC(=O)c2cc(-c3cccn3C)n[nH]2)cc1OC	x	n	x	x	x	x
Cc1csc(NN=Cc2ccccc2F)n1	x	n	x	x	x	x
C/C(=N\N=C(/N)SC1CC(=O)N(c2ccc(Cl)cc2)C1=O)c1cccs1 (centres undefined)	n	x	n	n	36	n
O=C(c1ccc(Cl)c(S(=O)(=O)N2CCCC2)c1)N1CCOCC1	n	n	n	n	n	n
CSc1nc(N(C)C)nc(N(C)C#N)n1	n	n	n	n	n	n
Cc1cccc(C)c1N1C(=O)[C@@H]2C(c3ccccc3Cl)=NO[C@@H]2C1=O	n	n	n	n	n	n
O=C1S/C(=C/c2ccc(N3CCOCC3)o2)C(=O)N1Cc1c(F)cccc1Cl	n	n	49	n	n	n
CCn1c2ccccc2c2cc(NC(=O)COC(=O)c3ccc(C)cc3)ccc21	x	x	x	x	x	n
